The subject of series [1] is Mycobacterium tuberculosis. Briefly: Antimycobacterial activity against replicating Mycobacterium tuberculosis H37Rv ATCC 27294 incubated for 7 days by microplate alamar blue assay. In kind it is functional. The conditions noted are these: H37Rv ATCC 27294, 168 h, time 7 day. The method, boiled down: (§1)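 H37Rv (ATCC 27294) in 7H12 broth (7H9 with casitone, BSA, catalase, palmitic acid). Compounds from DMSO in twofold serial dilution; final inoculum 3 to 5 X10⁵ cells/mL; 7 days at 37°C. Resazurin plus Tween 80 added, 18–24 h more at 37°C. Fluorescence read at 530 nm excitation/590 nm emission. MIC is the lowest concentration giving 90% fluorescence reduction versus untreated bacteria.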

For series [2], the system named is Mycobacterium tuberculosis. Briefly: Antimycobacterial activity against non-replicating Mycobacterium tuberculosis H37Rv ATCC 27294 incubated for 10 days under anaerobic condition followed by treatment under aerobic condition and measured on day 11 by luminescence based low oxygen recovery assay. In kind it is functional. Particulars: H37Rv ATCC 27294, 264 h, time 11 day. In outline:
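Low-oxygen recovery assay with H37Rv carrying autoluminescent LuxABCDE plasmid, adapted to low oxygen. Cells in 7H12 broth, sonicated 15 s, inoculum 5 x 10⁵ to 2 x 10⁶ CFU/mL, with twofold compound dilutions. Anaerobic (<0.16% O₂; 10% H₂, 5% CO₂, N₂) at 37°C for 10 days, then 28 h aerobic recovery (5% CO₂ air). Luminescence read day 11; MIC at 90% signal reduction versus untreated controls.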

A short description of series [3]: Cytotoxicity against human HepG2 cells assessed as reduction in cell viability by alamar blue assay. In kind it is toxicity, cell-based. In outline: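 HepG2 cells grown in Glutamax DMEM with 10% (v/v) FBS and antibiotics, seeded in 96-well plates at 37°C, 5% CO₂. Viability measured by Alamar Blue staining per manufacturer's protocol; CC₅₀ derived.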
The test system of series [4] is Mycobacterium tuberculosis. Briefly: Antibacterial activity against Mycobacterium tuberculosis H37Rv ATCC 27294 by microplate alamar blue assay. In kind it is functional. The method, boiled down:
as §1

In series [5] the test system is Mycobacterium tuberculosis. Description: Antibacterial activity against Mycobacterium tuberculosis H37Rv incubated for 7 days by alamar blue reagent based fluorescence plate reader analysis. In kind it is functional. The conditions noted are these: 168 h, time 7 day. The method, boiled down:
as §1

The test system of series [6] is Mycobacterium tuberculosis. Description: Antimycobacterial activity against Mycobacterium tuberculosis H37Ra by microplate alamar blue assay. In kind it is functional.
The subject of series [7] is Mycobacterium tuberculosis. Description: Antibacterial activity against Mycobacterium tuberculosis H37Rv. In kind it is functional. In outline:
as §1

Molecules are shown by their SMILES. Values after ≈ are worked out from the molar mass of the structure shown.

For `O=C(Cc1c[nH]c2ccccc12)Nc1nc2ccccc2c2ccccc12`, the values for the MIC in series [1] and in series [2] were 125 µM (≈ 44.1 µg/mL) and 69 µM (≈ 24.2 µg/mL), respectively. In addition, the CC50 in series [3] stood at 32.1 µM.

In the case of `Cc1ccc(-n2cc(CNC(=O)c3c(C)nc4c5ccccc5c5ccccc5n34)nn2)cc1C`, the MIC in series [1] was 41.5 µM (≈ 19.1 µg/mL); in series [2], 78.8 µM (≈ 36.3 µg/mL).

As for `O=C(NCc1ccc(N2CCC(Cl)CC2)cc1)c1cc([N+](=O)[O-])cc([N+](=O)[O-])c1`, it took 0.038 µM (≈ 0.0159 µg/mL) to inhibit growth in series [4] (MIC).

As to `Cc1ccc2nc(C)c(C(=O)NCCCC3CCCCC3)n2c1`, the MIC in series [5] worked out at 0.1 µM (≈ 0.0313 µg/mL).

Take `CCCCCCCC(=O)Nc1nc2ccccc2c2ccccc12`: the MIC in series [1] is above 312 µM; in series [2] it was 300 µM (≈ 96.2 µg/mL). Also, the CC50 in series [3] is above 50 µM.

`Nc1nc2ccccc2c2ccccc12`: the MIC is 61.3 µM (≈ 11.9 µg/mL) in series [1] and 62.1 µM (≈ 12.1 µg/mL) in series [2]. In addition, the CC50 in series [3] stood at 30.5 µM.

Consider `C#CCNC(=O)c1c(C)nc2c3ccccc3c3ccccc3n12`, for which the MIC in series [1] and in series [2] was above 319 µM throughout.

Consider `CCc1ccc(-n2cc(CNC(=O)c3c(C)nc4c5ccccc5c5ccccc5n34)nn2)cc1`, for which the MIC in series [1] and in series [2] was above 217 µM throughout.

Consider `Cc1nc2c3ccccc3c3ccccc3n2c1C(=O)NCc1cn(-c2cccc([N+](=O)[O-])c2)nn1`, for which the values for the minimum inhibitory concentration (MIC) in series [1] and in series [2] were 84.3 µM (≈ 40.2 µg/mL) and 87.4 µM (≈ 41.7 µg/mL), respectively. Also, the CC50 in series [3] amounted to 71.9 µM.

Turning to `NNC(=O)c1ccncc1` [ISONIAZID], the MIC in series [1] came to 2.62 µM (≈ 0.36 µg/mL); in series [2] it was 560 µM (≈ 76.8 µg/mL).

Turning to `O=C(CCCc1c[nH]c2ccccc12)Nc1nc2ccccc2c2ccccc12`, the MIC was determined as 70.6 µM (≈ 26.8 µg/mL) in series [1] and 218 µM (≈ 82.8 µg/mL) in series [2]. For the same compound, the CC50 in series [3] is 30 µM.

With `O=C(Nc1ccc(Cl)cn1)c1cccc(C(F)(F)F)c1`, the MIC in series [6] came to 109 µM (≈ 32.7 µg/mL).

For `Nc1ccc(C(=O)Nc2nc3ccccc3c3ccccc23)cc1`, the figures for the MIC in series [1] and in series [2] were 78.3 µM (≈ 24.5 µg/mL) and 85.8 µM (≈ 26.9 µg/mL), respectively. The CC50 in series [3] was determined as 32.1 µM.

As for `O=C(Nc1nc2ccccc2c2ccccc12)c1ccccc1I`, the MIC in series [1] and in series [2] was above 236 µM each time.

With `COc1ccc(-n2cc(CNC(=O)c3c(C)nc4c5ccccc5c5ccccc5n34)nn2)c([N+](=O)[O-])c1`, the MIC in series [1] was 94 µM (≈ 47.7 µg/mL); in series [2], 106 µM (≈ 53.6 µg/mL).

In the case of `Cc1nc2c3ccccc3c3ccccc3n2c1C(=O)NCc1cn(-c2ccc([N+](=O)[O-])cc2Br)nn1`, the MIC in series [1] and in series [2] was 180 µM (≈ 100 µg/mL) throughout.

With `O=C(/C=C/c1ccccc1)Nc1nc2ccccc2c2ccccc12`, the MIC in series [1] and in series [2] was above 308 µM throughout.

`O=C(Cc1ccc(Br)cc1)Nc1nc2ccccc2c2ccccc12`: the MIC in series [1] and in series [2] was above 256 µM throughout. Moreover, the CC50 in series [3] is above 50 µM.

With `Cc1nc2c3ccccc3c3ccccc3n2c1C(=O)NCc1cn(-c2cccc(C(F)(F)F)c2)nn1`, the MIC in series [1] worked out at 184 µM (≈ 92 µg/mL); in series [2] it was 89.5 µM (≈ 44.8 µg/mL). Also, the CC50 in series [3] was 82.3 µM.

On to `CCCCCC(=O)Nc1nc2ccccc2c2ccccc12`, for which the MIC in series [1] is above 342 µM; in series [2] it was 79.8 µM (≈ 23.3 µg/mL). The CC50 in series [3] is 79.5 µM.

Regarding `C#CCCC(=O)Nc1nc2ccccc2c2ccccc12`, the MIC in series [1] and in series [2] was above 365 µM each time. In addition, in series [3], the CC50 stood at 22.6 µM.

Compound `CCc1nc2ccc(C)cn2c1C(=O)NCCOc1ccc(N2CCC(=NOC)CC2)cc1` showed an MIC in series [4] below 0.035 µM.

`O=C(Nc1nc2ccccc2c2ccccc12)c1cnccn1`: the MIC in series [1] and in series [2] was above 333 µM in each case. In series [3], the CC50 is 53 µM.

As for `Cc1cc(C)cc(-n2cc(CNC(=O)c3c(C)nc4c5ccccc5c5ccccc5n34)nn2)c1`, the MIC in series [1] is above 217 µM; in series [2], 208 µM (≈ 95.9 µg/mL). Also, the CC50 in series [3] worked out at 90.7 µM.

For the compound `CO[C@H]1/C=C/O[C@@]2(C)Oc3c(C)c(O)c4c(O)c(c(/C=N/N5CCN(C)CC5)c(O)c4c3C2=O)NC(=O)/C(C)=C\C=C\[C@H](C)[C@H](O)[C@@H](C)[C@@H](O)[C@@H](C)[C@H](OC(C)=O)[C@@H]1C` [RIFAMPIN], the MIC in series [1] stood at 0.073 µM (≈ 0.0601 µg/mL); in series [2] it was 0.145 µM (≈ 0.119 µg/mL).

Turning to `Cc1nc2c3ccccc3c3ccccc3n2c1C(=O)NCc1cn(-c2ccc(Cl)c(Cl)c2[N+](=O)[O-])nn1`, the MIC in series [1] and in series [2] was above 183 µM in each case.

Regarding `Cc1nc2c3ccccc3c3ccccc3n2c1C(=O)NCc1cn(-c2ccc(C(F)(F)F)cc2)nn1`, the values for the MIC in series [1] and in series [2] were above 200 µM and 93 µM (≈ 46.5 µg/mL), respectively. Also, in series [3], the CC50 is 84.4 µM.

`Cc1nc2c3ccccc3c3ccccc3n2c1C(=O)NCc1cn(-c2ccccc2Cl)nn1`: the MIC in series [1] and in series [2] was above 214 µM throughout.

In the case of `COc1nc2ccc(Br)cc2cc1[C@@H](c1ccccc1)[C@@](O)(CCN(C)C)c1cccc2ccccc12` [BEDAQUILINE], the MIC in series [1] worked out at 0.054 µM (≈ 0.03 µg/mL); in series [2], 0.216 µM (≈ 0.12 µg/mL).

Consider `N#Cc1ccc(Cn2cc(CNC(=O)c3cn4ccccc4n3)nn2)cc1`, for which the MIC in series [7] was 1560 µM (≈ 558 µg/mL).

As for `O=C(Cc1ccccc1)Nc1nc2ccccc2c2ccccc12`, the results for the MIC in series [1] and in series [2] were 294 µM (≈ 91.8 µg/mL) and 267 µM (≈ 83.5 µg/mL), respectively. Further, the CC50 in series [3] was above 50 µM.

As to `O=C(Nc1nc2ccccc2c2ccccc12)c1cccc(Cl)c1`, the MIC in series [1] and in series [2] was above 300 µM in each case.

Take `Nc1cccc(C(=O)Nc2nc3ccccc3c3ccccc23)c1`: the values for the MIC in series [1] and in series [2] were 150 µM (≈ 46.9 µg/mL) and 151 µM (≈ 47.2 µg/mL), respectively. Further, the CC50 in series [3] is 56.9 µM.

These data come from ChEMBL document CHEMBL5329165, “Design, synthesis and biological evaluation of phenanthridine amide and 1,2,3-triazole analogues against Mycobacterium tuberculosis” (RSC Med Chem, 2023).
